# An excerpt weighted towards active compounds, which were near 2% of everything screened.
# zfTRPN1 agonist = agonists of zebrafish TRPN1 channel; AID 1424; activation, % at 3 µM; HEK293 zebrafish TRPN1-YFP, Fluo-8 calcium fluorescence; 100% = response to 87 µM carbachol; actives 0.18% (n = 220,000);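 active = activation above its plate's cutoff, the mean activation of test wells on that plate plus 3 SD, cut at about 19% in these data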;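 note: 0% = DMSO alone and 100% = 87 µM carbachol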
#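 Assay system: Zebrafish TRPN1-YFP in HEK293 cells | Incubation: Dye loading 1 h at 37 °C, then 30 min room temperature | Measured by: Kinetic Fluo-8 fluorescence, ex 470-495, em 515-575 nm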
# TRPML3 agonist = activates the human TRPML3 channel | HEK293 TRPML3-YFP, Fluo-8 calcium fluorescence; 100% = the carbachol control signal | activation, % at 3 µM | actives 0.29% (n = 220,000) | AID 1448;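 active = activation above its plate's cutoff, the mean activation of the plate's test wells plus 3 SD, cut at about 12% in these data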;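 note: 0% = DMSO only wells and 100% = carbachol wells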
#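 Test system: TRPML3-YFP stable HEK293 cells. Doses: single point at 3 µM. Incubation: dye loading 1 h 37 °C then 30 min ambient, 125 s read. Signal: Fluo-8 calcium dye fluorescence, ex 470-495, em 515-575 nm. Measure: percent activation from peak-to-basal fluorescence ratio, scaled between DMSO and carbachol.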
# CRFBP-R2 agonist = agonists of human CRF-binding protein/CRF-R2 receptor complex | HEK293 CRF-R2/CRF-BP, calcium dye fluorescence (FLIPR); percent of saturating CRF peptide response | activation, % at 13.2 µM | actives 0.46% (n = 350,000) | AID 588473;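 active = activation of at least 50%, plus an integration ratio under a set limit after plate pattern correction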;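 note: plate controls were neutral control wells without compound for no effect and CRF at EC100 for full effect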
# CRFBP-R2 block = antagonists of CRF-binding protein/CRF-R2 receptor complex; inhibition, % at 11.8 µM; actives 0.59% (n = 350,000); HEK293 CRF-R2/CRF-BP, CRF-induced calcium fluorescence; AID 588475;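 active = inhibition of the ligand-induced calcium signal above about 50% at the single tested concentration, limit read from the data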
# GPR7 antag = human neuropeptides B/W receptor 1 antagonism | inhibition, % at 4.4 µM | P48145 | actives 1.1% (n = 290,000) | AID 1861 | GPR7-expressing cells, fluorescence antagonist assay; in the data active = inhibition above about 16%, passing the limit was not always enough;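 note: cells stimulated with the agonist NPW; 0% = agonist with vehicle and 100% = vehicle without agonist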
# Target sequence (P48145 whole entry, looked up): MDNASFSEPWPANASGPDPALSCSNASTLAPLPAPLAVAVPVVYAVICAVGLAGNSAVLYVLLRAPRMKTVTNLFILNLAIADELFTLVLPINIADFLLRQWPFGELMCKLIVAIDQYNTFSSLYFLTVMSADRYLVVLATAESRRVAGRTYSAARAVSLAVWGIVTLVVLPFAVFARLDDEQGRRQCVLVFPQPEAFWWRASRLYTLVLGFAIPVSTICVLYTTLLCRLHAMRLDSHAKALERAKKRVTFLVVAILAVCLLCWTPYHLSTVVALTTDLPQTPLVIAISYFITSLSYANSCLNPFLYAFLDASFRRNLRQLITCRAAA
# GPR7 antag conf = confirmation of human GPR7 antagonists | inhibition, % at 4.4 µM | shares compounds with GPR7 antag | actives 52% (n = 2,400) | AID 1952 | GPR7-expressing cells, calcium fluorescence antagonist mode; in the data active = inhibition above about 24%;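 note: stimulated with the GPR7 agonist NPW; 0% = agonist plus vehicle and 100% = vehicle alone without agonist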
# MCHR1 antagonist = MCHR1 (human) antagonism in GPR7 counter-screen; AID 2148; inhibition, % at 4.4 µM; actives 62% (n = 2,400); MCHR1-expressing cells, fluorescence antagonist assay; shares compounds with GPR7 antag; in the data active = inhibition above about 22%;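 note: 0% = vehicle with agonist and 100% = vehicle without agonist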
# Active calls of the source: *; . = not tested or not shown.
SMILES,zfTRPN1 agonist,TRPML3 agonist,CRFBP-R2 agonist,CRFBP-R2 block,GPR7 antag,GPR7 antag conf,MCHR1 antagonist
CCc1ccccc1NC(=O)c1cc([N+](=O)[O-])ccc1N1CCOCC1,.,.,0,5,33*,-4,5
Cc1ccc2c(c1)N(CC(=O)OC(CC(C)C)C(=O)NC1CCCC1)C(=O)CO2 (configuration not stated),-1,0,0,-15,29*,30*,33*
Nc1nc(Cl)cc(N2CCC(c3cc(-c4ccc(Cl)cc4)n[nH]3)CC2)n1,5,4,1,-31,38*,26*,72*
CN(C)CCCNC(=O)C[C@H]1C[C@H](C(=O)N2CCCCC2)[C@@]2(C)c3[nH]c4ccc(Cl)cc4c3CCN2C1=O,.,.,-1,-8,.,.,.
COCCNC(=O)Cn1cc(C(=S)N2CCCCC2)c2ccccc21,-3,0,-2,-4,24*,-6,3
CCOC(=O)c1cc2[nH]c3ccccc3c2[n+](-c2ccc([N+](=O)[O-])cc2)c1C,-1,0,-1,31,23*,18,16
Cc1ncc([N+](=O)[O-])n1CC(=O)Nc1cc(Cl)ccc1Cl,.,.,-2,20,4,.,.
CCCC(=O)Nc1ccc2c(c1)Cc1ccccc1-2,.,.,2,-1,25*,14,24*
N#Cc1ccccc1CSc1ccc(-c2nc3ccccc3[nH]2)cn1,3,0,0,-10,31*,5,74*
CCN(CC)S(=O)(=O)c1cc(OC)c(Cl)cc1Cl,-2,0,-1,7,17,.,.
CCC(=O)c1cn(CC(=O)Nc2cccc(OC)c2)c2ccccc12,.,.,-3,-2,11,.,.
CCOC(=O)C1CCCN(S(=O)(=O)c2cc(C(=O)OC)n(C)c2)C1 (configuration not stated),.,.,0,3,3,.,.
COc1ccc(CCNC(=O)CSc2nnc(CNC(=O)c3c(F)cccc3Cl)o2)cc1OC,.,.,-1,-2,-1,.,.
O=C(c1ccc(Cl)c(Cl)c1)N(Cc1ccco1)c1ccc(O)cc1,0,0,-1,-16,29*,3,4
CC1=CC2=NC(=O)/C(=C/c3coc4ccc(Cl)cc4c3=O)C(=N)N2O1,53*,16*,106*,-60,21*,28*,61*
N/C(CSc1ccc(Cl)cc1)=N\S(=O)(=O)c1ccc(Cl)cc1,-2,-2,-1,-1,-1,.,.
CC(=O)c1ccc(N2CCN(C(=O)c3cc4c(s3)CCCC4)CC2)cc1,2,1,0,20,26*,30*,61*
OC(COc1ccccc1F)CN1CCC(Cc2ccccc2)CC1 (configuration not stated),.,.,-2,-6,-15,.,.
Cc1ccc(C(=O)NCC(=O)Nc2ccccc2C)o1,.,.,-2,-8,.,.,.
Cc1cccc(OCCNc2ccc([N+](=O)[O-])cn2)c1,-3,-1,-2,10,32*,48*,39*
CC(=O)c1cccc(NC(=O)c2ccc(N(Cc3ccc(C)cc3)S(C)(=O)=O)cc2)c1,4,2,16,-35,37*,16,50*
CCCC(c1nnnn1Cc1ccc(F)cc1)N1CCN(C)CC1 (configuration not stated),0,1,2,11,-2,.,.
Cc1cc(OCc2cccc(S(=O)(=O)N3CCOCC3)c2)ccc1Cl,.,.,1,7,.,.,.
COC(=O)C1CN(C(=O)c2ccc(OC(F)F)cc2)c2ccccc2O1 (configuration not stated),.,.,0,1,-9,.,.
COc1ccc(C(=O)NC2CC(C)(C)Cc3c2cnn3-c2ccccc2)cc1OC (configuration not stated),.,.,1,-4,-2,.,.
SMILES,zfTRPN1 agonist,TRPML3 agonist,CRFBP-R2 agonist,CRFBP-R2 block,GPR7 antag,GPR7 antag conf,MCHR1 antagonist
Cc1ccc(C)c(NC(=O)CCC(=O)NN=C2CCCC2)c1,.,.,-2,-14,7,.,.
O=C(Cc1cccs1)N(Cc1ccco1)C1(C(=O)NC2CCCCC2)CCCCC1,0,0,-1,-11,44*,47*,52*
C=CCCCCCCCCc1nc(SCC(=O)O)n[nH]1,2,1,2,-10,-12,.,.
O=C(COC(=O)c1cc(Br)ccc1O)NCCC1=CCCCC1,.,.,-3,0,.,.,.
COCOCCn1cc(CN2CCS(=O)(=O)N(Cc3ccc(-c4ccc(F)cc4)cc3)C(C(C)C)C2=O)nn1 (configuration not stated),.,.,-1,16,.,.,.
O=C(C(=O)N1CCN(Cc2ccccc2)CC1)c1c[nH]c2ccccc12,.,.,0,-3,.,.,.
NC(=O)C1CCCN(C(=O)c2ccc(Cl)c(S(=O)(=O)N3CCc4ccccc43)c2)C1 (configuration not stated),.,.,0,8,.,.,.
CCOc1ccc(NC2=C(Cl)C(=O)N(Cc3ccccc3)C2=O)cc1,0,0,-1,24,74*,99*,64*
O=C(NCc1nnc(SCC(=O)N2CCCC2)o1)c1cccc(C(F)(F)F)c1,.,.,-3,0,-7,.,.
CN(CC(=O)Nc1ccc(F)c(F)c1F)C(=O)CCc1nc2sc3c(c2c(=O)[nH]1)CCCC3,.,.,0,-9,.,.,.
C=CCn1c(SC(C)C(=O)NCc2ccc3c(c2)OCO3)nnc1C1CCCCC1 (configuration not stated),-1,1,-1,1,26*,32*,29*
CCn1c(CNc2ccc(Cl)cc2)nnc1SCc1ccc(Cl)cc1,1,1,-1,-10,34*,41*,45*
OC1CCC(NC(=S)Nc2ccc(SC(F)F)cc2)CC1 (configuration not stated),0,0,1,8,3,.,.
Cc1ccccc1-c1cc(=O)c2c(O)cccc2o1,.,.,-6,15,.,.,.
COc1ccc(-c2cnc(SCC(=O)Nc3ccc4c(c3)OCO4)n2Cc2ccco2)cc1,-1,-1,-3,45,22*,42*,68*
CCCC(c1nnnn1Cc1ccco1)N1CCN(c2cc(Cl)ccc2C)CC1 (configuration not stated),-2,1,0,3,26*,35*,50*
Cc1cccc(NC(=O)CC2C(=O)NCCN2C(=O)Nc2ccc(Cl)cc2)c1 (configuration not stated),.,.,-2,-10,21*,33*,47*
COc1ccc(N=C2S/C(=C\c3ccc(Cl)c([N+](=O)[O-])c3)C(=O)N2CCN(C)C)cc1,.,.,0,17,48*,65*,59*
Cc1cccc(NC(=O)COC(=O)CN2C(=O)c3ccccc3C2=O)c1,.,.,0,-5,.,.,.
COC(=O)c1ccc(NC(=O)CCn2c(=O)oc3ccccc32)cc1,0,0,-1,-12,14,.,.
